The values below come from PubChem BioAssay.

A number with no mark means an inactive call. Inconclusive results are not listed. Active and inactive are the calls of the source.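 How the source made its calls, unless noted: active means inhibition over a set limit, the all-compound mean plus 3 SD, in both replicate runs; inconclusive means over that limit in just one replicate run; inactive means at or under that limit in both runs.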

A short description of assay [1]: OD615 S. cerevisiae growth inhibition, permissive medium, pilot counter-assay, permissive growth control for S. cerevisiae lifespan shortening project (AID 705;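 active means growth inhibition above 25% in both replicates, a cutoff set 3 SD above the mean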). To be noted: OD615, 24 h, at 10 µM, active compounds read high. Summed up: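 System: S. cerevisiae with engineered DeaD lifespan system. Medium: SC raffinose/galactose permissive medium. Doses: single compound dose of 10 µM, 0.25% DMSO final. Schedule: 24 h exposure, 30 °C. Measured by: OD615 turbidity read. Read-out: growth inhibition.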

Assay [2] in a line: Restrictive medium S. cerevisiae growth inhibition, OD615, pilot screen of yeast lifespan reduction project, restrictive growth control (AID 706;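 active means growth inhibition above a set limit, 3 SD over mean compound inhibition, in both replicates, cut at about 43% in these data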). To be noted: OD615, 48 h, at 10 µM, active compounds read high. Summed up: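 Assay system – genetically modified Saccharomyces cerevisiae, DeaD replicative lifespan assay strain · Medium – CSMM-D glucose medium · Doses – 10 µM compound, 0.25% DMSO · Times – 4 h pre-incubation, 48 h exposure at 30 °C · Signal – optical density at 615 nm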

The nature of assay [3]: viability gain of MRP-1-high H69AR cells under doxorubicin, pilot screen, MRP-1 activator project, CellTiter-Glo, duplicate (AID 807;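 active means viability increase at or above a cutoff of the median across tested compounds plus 3 SD, cut at about 8.5% in these data, passing the limit was not always enough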;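 further: compound pretreatment 18-22 h then 72 h combined with doxorubicin; 0% = doxorubicin alone and 100% = vehicle without doxorubicin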). To be noted: H69AR viability with doxorubicin, CellTiter-Glo luminescence; at 10 µM; active compounds read high.
Assay [4] in a line: growth suppression of beta-catenin knockout HCT116, pilot screen, human colon tumor cells (AID 823;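 active means cell viability at or below a set limit in both duplicate runs, the limit being the all-compound median minus 4 SD, cut at about 23% in these data, passing the limit was not always enough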;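 further: 0% = wells killed by 20 µM Hyamine and 100% = untreated DMSO cell wells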). To be noted: CellTiter-Glo, 60 h, at 10 µM, active compounds read low.
Assay [5] can be described thus: inhibitors of the yeast RAM network, pilot screen, dse1pr::URA3 reporter, 5-FOA selection (AID 869).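 Further: 0% = DMSO wells with no growth and 100% = 10 µM 1-NA-PP1 with full growth; RAM network block rescues cells from 5-FOA so hits raise OD615 growth.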 The note with it: S. cerevisiae dse1pr::URA3 5-FOA growth, OD615, 2 d; at 10 µM; active compounds read high; strain carries analog-sensitive mutant Cbk1 kinase.
A short description of assay [6]: RAM signaling pathway blockade in yeast – S. cerevisiae, Pdr1DBD-CYC8 efflux-inhibited sensitized strain, primary screen (AID 1298;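 active means RAM network inhibition above 8.4% in each of two replicates, 3 SD over the compound average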;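 further: 0% = DMSO untreated cells without growth and 100% = 10 µM 1-NA-PP1 full growth; higher means more yeast growth rescued from 5-FOA killing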). To be noted: S. cerevisiae cbk1-as DSE1-URA3 strain, 5-FOA growth OD615, 2 d; at 50 µM; active compounds read high.

With `O=C(N=c1nc2ccccn2s1)c1ccccc1`, the growth inhibition in assay [1] was -6.95%; in assay [2] it was 6.63%. The viability increase in assay [3] was -7.06%. The viability – broadly, a read-out of living cells in per cent, often relative to untreated cells – in assay [4] was 71.6%. Also, the inhibition (as a rule, how much of the control response was suppressed) in assay [5] was 3.28%. In addition, the RAM network inhibition in assay [6] is 6.13%.

On to `CCOc1ccccc1NC(=O)CSc1nnc(-c2cnccn2)n1C`, for which the growth inhibition is -24.8% in assay [1] and -1.53% in assay [2]. Moreover, in assay [3], the viability increase was -3.17%. Further, in assay [4], the viability is 91.8%. Besides, the inhibition in assay [5] was 3.12%. In addition, the RAM network inhibition in assay [6] was 5.04%.

As to `CC1(C)Cc2c(sc3nc(SCC(=O)N4CCOCC4)nc(N)c23)CO1`, the growth inhibition was -2.9% in assay [1] and 18.3% in assay [2]. Further, the viability increase in assay [3] is -3.19%. For the same compound, the viability in assay [4] is 98.9%. Besides, the inhibition in assay [5] is 1.49%. Moreover, in assay [6], the RAM network inhibition is 0.62%.

With `N#Cc1c2n(cnc1=O)CCCCC2`, the growth inhibition in assay [1] is -15.7%; in assay [2], 3.32%. In addition, the viability increase in assay [3] is -1.5%. In addition, in assay [4], the viability is 100%. Further, the inhibition in assay [5] was 0.835%. The RAM network inhibition in assay [6] was 3.53%.

As for `Cc1ccc(Cc2cnc(N)s2)o1`, the figures for the growth inhibition in assay [1] and in assay [2] were -11.3% and 10.1%, respectively. For the same compound, the viability increase in assay [3] was -5.06%. Further, the viability in assay [4] is 75.9%. In addition, the inhibition in assay [5] was 2.06%. Besides, the RAM network inhibition in assay [6] is 5.71%.

On to `COc1ccc(Nc2ncnc3c2cnn3Cc2ccccc2)cc1`, for which the growth inhibition is -28.7% in assay [1] and 3.04% in assay [2]. Besides, the viability increase in assay [3] is 1.14%. In addition, the viability in assay [4] was 88.9%. For the same compound, in assay [5], the inhibition is 1%. Moreover, the RAM network inhibition in assay [6] was 3.74%.

For the compound `Cc1ccccc1-c1nnc(SCC(=O)Nc2ccc(Cl)cc2)n1N`, the growth inhibition in assay [1] was -8.16%; in assay [2], 0.61%. Further, in assay [3], the viability increase was 2.22%. Moreover, the viability in assay [4] was 94.5%. In addition, in assay [5], the inhibition was 1.17%. Further, the RAM network inhibition in assay [6] was 5.42%.

On to `Cc1c(Cl)cccc1NC(=O)CCN1CCCC(C)C1` (stereo not given), for which the growth inhibition was -12.9% in assay [1] and 3.83% in assay [2]. Besides, in assay [3], the viability increase is -3.58%. Also, in assay [4], the viability was 94.7%. The inhibition in assay [5] was 2.28%. Moreover, the RAM network inhibition in assay [6] was 3.43%.

On to `CCOC(=O)CNC(=O)c1cn(CC)c(=O)c2cc(OC)c(OC)cc12`, for which the growth inhibition was -14.4% in assay [1] and -5.67% in assay [2]. Also, the viability increase in assay [3] is -2.48%. In addition, the viability in assay [4] is 103%. For the same compound, the inhibition in assay [5] is 2.65%. Moreover, the RAM network inhibition in assay [6] was 2.7%.

`O=C1c2ccccc2C(=O)N1CCCC(=O)N1CCc2ccccc21`: the growth inhibition was -21.9% in assay [1] and 8.75% in assay [2]. In addition, the viability increase in assay [3] is -0.37%. For the same compound, in assay [4], the viability was 95.7%. Besides, the inhibition in assay [5] is 2.44%. Besides, the RAM network inhibition in assay [6] is 10.1%.

In the case of `COCCCNC(=O)c1cc2c(=O)n(C)c3ccccc3c2n1C`, the growth inhibition in assay [1] was -7.96%; in assay [2] it was -5.92%. For the same compound, the viability increase in assay [3] is -7.13%. Also, the viability in assay [4] is 36.5%. Also, the inhibition in assay [5] is 0.345%. The RAM network inhibition in assay [6] is 4.4%.

For the compound `Cc1ccc(C)c(NC(=O)CSc2nnc(-c3ccncc3)n2N)c1`, the growth inhibition is 5.02% in assay [1] and -0.075% in assay [2]. For the same compound, the viability increase in assay [3] was -4.65%. Besides, the viability in assay [4] is 103%. For the same compound, the inhibition in assay [5] was 0.06%. The RAM network inhibition in assay [6] is -0.98%.

Regarding `CCC(=O)N1CCc2cc(Br)cc(S(=O)(=O)CCC(=O)NCc3ccco3)c21`, the results for the growth inhibition in assay [1] and in assay [2] were -26.8% and 0.16%, respectively. Also, the viability increase in assay [3] is -4.1%. For the same compound, the viability in assay [4] was 94.9%. For the same compound, the inhibition in assay [5] is 2.91%. In assay [6], the RAM network inhibition is 4.36%.

Turning to `Fc1ccc(Br)cc1C1C=C(c2cccnc2)Nc2ncnn21` (stereo not given), the growth inhibition in assay [1] was 6.35%; in assay [2] it was 46.9% (active). In addition, the viability increase in assay [3] was -4.62%. In assay [4], the viability is 44.5%. Also, the inhibition in assay [5] is 3.21%. The RAM network inhibition in assay [6] was 21.7% (active).

On to `CCO/C=N/c1c(C#N)c(CC#N)nn1-c1ccccc1`, for which the growth inhibition was -13.5% in assay [1] and 2.31% in assay [2]. In addition, in assay [3], the viability increase was -1.36%. Further, the viability in assay [4] was 94.6%. In addition, the inhibition in assay [5] was 2.31%. Further, the RAM network inhibition in assay [6] was 1.41%.

Consider `CCC1SC2=NC(C)=C(C(=O)OC)C(c3ccc(C(=O)OC)cc3)N2C1=O` (stereo not given), for which the growth inhibition in assay [1] is 6.67%; in assay [2] it was 35.7%. The viability increase in assay [3] was 3.25%. Besides, the viability in assay [4] was 101%. Also, in assay [5], the inhibition is 1.47%. The RAM network inhibition in assay [6] is 9.87%.

For the compound `Cc1nc(-n2nnc3ccccc32)c2c3c(sc2n1)CCCC3`, the growth inhibition in assay [1] was -14.5%; in assay [2] it was 0.92%. Moreover, the viability increase in assay [3] was -2.54%. The viability in assay [4] was 82%. The inhibition in assay [5] is 1.11%. The RAM network inhibition in assay [6] was 3.02%.

As for `Cc1cccc(N2CCN(c3nc4ccccc4n4cnnc34)CC2)c1C`, the growth inhibition in assay [1] was -11.7%; in assay [2] it was -6.28%. Moreover, in assay [3], the viability increase was -4.42%. Also, the viability in assay [4] was 49.3%. For the same compound, the inhibition in assay [5] is 1.89%. In addition, the RAM network inhibition in assay [6] is -0.66%.

Regarding `C=CCOC(=O)CCCC(=O)NC1CCCCC1`, the growth inhibition was -26.9% in assay [1] and 5.64% in assay [2]. Besides, the viability increase in assay [3] is -0.4%. Besides, the viability in assay [4] was 95.6%. The inhibition in assay [5] is 1.58%. Further, the RAM network inhibition in assay [6] was 4.88%.

For the compound `CCOc1cc(OCC)cc(C(=O)Nc2cccnc2)c1`, the growth inhibition in assay [1] is -12.6%; in assay [2], -12.7%. Moreover, in assay [3], the viability increase is -1.99%. Also, the viability in assay [4] is 100%. The inhibition in assay [5] was 1.77%. Further, in assay [6], the RAM network inhibition was 4.32%.
